Key:
[1] = target: T1, Polyunsaturated fatty acid lipoxygenase ALOX15 (Homo sapiens, UniProt P16050); test: Inhibition of 15-LO-mediated 15-HETE formation in LPS-stimulated human monocytes preincubated for 15 mins before arachidonic acid substrate addition measured after 30 mins by UPLC-MS/MS analysis; assay type: cell-based
T1 sequence (P16050 whole entry): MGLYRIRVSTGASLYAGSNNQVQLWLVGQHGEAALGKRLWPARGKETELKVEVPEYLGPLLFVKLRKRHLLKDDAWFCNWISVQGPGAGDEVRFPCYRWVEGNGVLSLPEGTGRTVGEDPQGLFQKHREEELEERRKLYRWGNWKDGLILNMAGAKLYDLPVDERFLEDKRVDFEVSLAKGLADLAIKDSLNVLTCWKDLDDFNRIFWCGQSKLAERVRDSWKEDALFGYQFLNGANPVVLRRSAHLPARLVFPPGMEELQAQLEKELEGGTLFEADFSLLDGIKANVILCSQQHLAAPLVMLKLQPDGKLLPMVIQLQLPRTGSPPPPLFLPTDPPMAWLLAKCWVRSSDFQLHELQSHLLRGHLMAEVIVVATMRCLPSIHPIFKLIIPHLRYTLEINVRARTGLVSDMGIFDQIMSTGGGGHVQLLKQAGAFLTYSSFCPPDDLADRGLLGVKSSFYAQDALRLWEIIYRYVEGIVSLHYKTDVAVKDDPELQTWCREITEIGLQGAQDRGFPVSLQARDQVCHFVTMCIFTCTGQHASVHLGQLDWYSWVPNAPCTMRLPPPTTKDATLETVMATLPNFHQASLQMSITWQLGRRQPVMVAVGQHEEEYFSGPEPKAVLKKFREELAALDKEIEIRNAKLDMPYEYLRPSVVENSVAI

[2] = tested on: Monocyte; test: Inhibition of thromboxane B2 formation in LPS-stimulated human monocytes preincubated for 15 mins before arachidonic acid substrate addition measured after 30 mins by UPLC-MS/MS analysis; assay type: functional, cell-based
Method in brief: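 Fresh human monocytes (adherence-isolated, >85% CD14+; 5 × 10⁶/well) primed with LPS 1 μg/mL for 24 h. Washed, 15 min preincubation, then 2.5 μM A23187 plus 20 μM arachidonic acid for 30 min. Eicosanoids extracted and measured by UPLC-MS/MS, normalized to PGB1 as relative intensities. Two to three independent experiments.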

[3] = tested on: Mus musculus; test: Antiinflammatory activity in zymosan-induced peritonitis CD1 mouse model assessed as suppression of LTB4 level at 10 mg/kg, ip administered 30 mins before challenge measured 4 hrs post zymosan challenge relative to control
[4] = target: T2, Prostaglandin G/H synthase 2 (Homo sapiens, UniProt P35354); test: Inhibition of COX2-mediated PGD2 formation in LPS-stimulated human monocytes preincubated for 15 mins before arachidonic acid substrate addition measured after 30 mins by UPLC-MS/MS analysis; assay type: cell-based
T2 sequence (P35354 whole entry): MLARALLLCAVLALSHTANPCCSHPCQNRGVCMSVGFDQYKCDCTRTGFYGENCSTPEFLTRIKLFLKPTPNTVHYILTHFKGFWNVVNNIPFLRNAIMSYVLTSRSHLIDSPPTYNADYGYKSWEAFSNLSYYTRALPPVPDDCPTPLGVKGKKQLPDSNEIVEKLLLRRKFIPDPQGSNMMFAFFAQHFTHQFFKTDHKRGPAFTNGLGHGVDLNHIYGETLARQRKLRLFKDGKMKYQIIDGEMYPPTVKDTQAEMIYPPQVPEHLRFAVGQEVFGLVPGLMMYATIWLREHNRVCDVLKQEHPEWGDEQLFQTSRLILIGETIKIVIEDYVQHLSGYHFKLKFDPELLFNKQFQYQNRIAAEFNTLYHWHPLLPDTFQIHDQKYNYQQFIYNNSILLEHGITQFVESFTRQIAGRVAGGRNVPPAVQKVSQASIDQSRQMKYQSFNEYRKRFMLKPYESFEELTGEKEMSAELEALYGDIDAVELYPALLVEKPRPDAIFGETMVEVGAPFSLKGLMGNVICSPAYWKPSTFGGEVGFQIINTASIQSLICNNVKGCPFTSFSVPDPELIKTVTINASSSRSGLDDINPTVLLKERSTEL

[5] = tested on: Mus musculus; test: Antiinflammatory activity in zymosan-induced peritonitis CD1 mouse model assessed as suppression of LTC4 level at 10 mg/kg, ip administered 30 mins before challenge measured 30 mins post zymosan challenge relative to control; assay type: functional; conditions: route intraperitoneal
Method in brief: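 Male CD-1 mice (33−39 g, 8−9 weeks; n = 5−11 per group) dosed ip in 0.5 mL 0.9% saline with 2% DMSO 30 min before ip zymosan (0.5 mL of 2 mg/mL in saline). Killed by CO2 30 min after zymosan, peritoneum lavaged with 3 mL cold PBS pH 7.4. Cysteinyl-LTs in exudate supernatant by enzyme immunoassay; % inhibition vs vehicle.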

[6] = target: T2, Prostaglandin G/H synthase 2; test: Inhibition of COX2-mediated PGF2alpha formation in LPS-stimulated human monocytes preincubated for 15 mins before arachidonic acid substrate addition measured after 30 mins by UPLC-MS/MS analysis; assay type: cell-based

| IC50 [1] [nM] | IC50 [2] [nM] | IC50 [4] [nM] | IC50 [6] [nM] | Compound | inhibition in vivo at 10 mg/kg [3] [%] | inhibition in vivo at 10 mg/kg [5] [%] |
| --- | --- | --- | --- | --- | --- | --- |
| 1200 | 1200 |  |  | COc1cc(/C=C/C(=O)CC(=O)/C=C/c2ccc(O)c(OC)c2)ccc1O [CURCUMIN] |  |  |
|  |  | > 10000 | > 10000 | COc1cc(/C=C/c2cc(/C=C/c3cc(CC=C(C)C)c(O)c(OC)c3)[nH]n2)cc(CC=C(C)C)c1O | 61 | 92 |

Source: ChEMBL document CHEMBL3286393 (J Med Chem, 2014)
